The source made the active and inactive calls.
What was measured:
Mus musculus [1] = test: Antiallodynic activity against capsaicin-induced secondary mechanical pain in CD-1 mouse assessed as paw withdrawal-latency at 100 mg/kg, sc measured after 30 mins post compound administration; assay type: functional, organism-based; design: dose 100 mg/kg
In short: (§1)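 Female CD-1 mice, sc dosing in 2% Tween 80 (5 mL/kg) 30 min before testing. Capsaicin (1 μg in 20 μL 1% DMSO) given ipl; 15 min later a 0.5 g force was applied with an electronic von Frey device ≥5 mm from the injection site toward the toes. Paw withdrawal latency recorded over three trials at 30 s intervals, 50 s cutoff. 8−12 mice per group, two-way ANOVA with Bonferroni.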

Mus musculus [2] = test: Antinociceptive activity in CD-1 mouse assessed as reduction of formalin-induced inflammatory pain at 100 mg/kg, sc administered 15 mins challenge measured after 10 to 50 mins; assay type: functional, organism-based; design: dose 100 mg/kg
Mus musculus [3] = test: Analgesic activity in CD-1 mouse assessed as inhibition of acetic acid-induced writhing response at 100 mg/kg, sc measured after 30 mins; assay type: functional, organism-based; design: dose 100 mg/kg
In short: (§2)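 Female CD-1 mice (25−30 g), dosed sc interscapularly in 2% Tween 80 in water (5 mL/kg), 30 min before ip 0.6% acetic acid (10 mL/kg). Writhes (torso stretches with back arching and leg extension) counted cumulatively over 30 min. Mean ± SEM of 8−12 mice per group versus vehicle, one-way ANOVA with Bonferroni.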

Mus musculus [4] = test: Antinociceptive activity in CD-1 mouse assessed as reduction of formalin-induced inflammatory pain at 100 mg/kg, sc administered 15 mins challenge measured up to 5 mins; assay type: functional, organism-based; design: dose 100 mg/kg
Mus musculus [5] = test: Neurotoxicity in CD-1 mouse assessed as impairment in motor coordination at 8 mg/kg, sc measured up to 3 hrs by rotarod test; assay type: toxicity, organism-based; design: dose 8 mg/kg, route subcutaneous; conditions: in vivo
In short: (§3)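 Female CD-1 mice trained three times on an accelerating rotarod (4 to 40 rpm over 5 min) 24 h before testing. Sc dosing in 2% Tween 80; latency to fall (300 s cutoff) recorded just before and 30, 60, 120 and 180 min after injection. 8−12 mice per group, two-way repeated-measures ANOVA with Bonferroni.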

Mus musculus [6] = test: Antiallodynic activity against capsaicin-induced secondary mechanical pain in sc dosed CD-1 mouse assessed as paw withdrawal-latency measured after 30 mins post compound administration; assay type: functional, organism-based; in short: as §1
Mus musculus [7] = test: Antinociceptive activity in CD-1 mouse assessed as reduction of formalin-induced inflammatory pain at 1 % administered topically 15 mins challenge measured after 10 to 50 mins; assay type: functional, organism-based
In short: (§4)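 Female CD-1 mice, unanesthetized and restrained. 0.1 g of a 1% compound-enriched Carbopol gel (1% Carbopol, 2% triethanolamine, 5% propylene glycol) or vehicle gel was spread on the plantar hindpaw, ipsilateral or contralateral, 15 min before intraplantar formalin (20 μL, 5%). Licking/biting time scored for phase 1 (0−5 min) and phase 2 (10−50 min). 8−12 mice per group.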

Mus musculus [8] = test: Neurotoxicity in CD-1 mouse assessed as impairment in motor coordination at 512 mg/kg, sc measured up to 3 hrs by rotarod test; assay type: toxicity, organism-based; design: dose 512 mg/kg, route subcutaneous; conditions: in vivo; in short: as §3
Mus musculus [9] = test: Antinociceptive activity in CD-1 mouse assessed as reduction of formalin-induced inflammatory pain at 1 % administered topically 15 mins challenge measured up to 5 mins; assay type: functional, organism-based; in short: as §4
Mus musculus [10] = test: Analgesic activity in CD-1 mouse assessed as inhibition of acetic acid-induced writhing response at 64 to 256 mg/kg, sc measured after 30 mins; assay type: functional, organism-based; in short: as §2
Mus musculus [11] = test: Neurotoxicity in CD-1 mouse assessed as impairment in motor coordination at 64 mg/kg, sc measured up to 3 hrs by rotarod test; assay type: toxicity, organism-based; design: dose 64 mg/kg, route subcutaneous; conditions: in vivo; in short: as §3
Mus musculus [12] = test: Antiallodynic activity against capsaicin-induced secondary mechanical pain in CD-1 mouse assessed as paw withdrawal-latency at 64 mg/kg, sc measured after 30 mins post compound administration; assay type: functional, organism-based; design: dose 64 mg/kg; in short: as §1

CC(C)Cc1ccc(C(C)C(=O)O)cc1 (configuration not stated)
Activity (Mus musculus [1]): inactive
Activity (Mus musculus [2]): Active
inhibition (Mus musculus [3]): Active
Activity (Mus musculus [4]): inactive

NCC(CC(=O)O)c1ccc(Cl)cc1 (configuration not stated) [BACLOFEN]
Activity (Mus musculus [5]): Toxic

CC1(C)CC[C@]2(C(=O)O)CC[C@]3(C)C(=CC[C@@H]4[C@@]5(C)C[C@@H](O)[C@H](O)C(C)(C)[C@@H]5CC[C@]43C)[C@@H]2C1 [MASLINIC ACID]
Activity (Mus musculus [6]): Dose-dependent effect
Activity (Mus musculus [7]): Active
Activity (Mus musculus [8]): Non-toxic
Activity (Mus musculus [9]): inactive
inhibition (Mus musculus [10]): Active

CC(C)C[C@H](CN)CC(=O)O [PREGABALIN]
Activity (Mus musculus [11]): Toxic
Activity (Mus musculus [12]): Active

Reference: ChEMBL document CHEMBL2331462, “Antiallodynic and analgesic effects of maslinic acid, a pentacyclic triterpenoid from Olea europaea” (J Nat Prod, 2013)
